In brackets after ≈: the same amount, converted by molar mass.

For test [1], the system named is Escherichia coli. In words: Antimicrobial activity against xtended-spectrum-beta-lactamase-producing Escherichia coli obtained from urinary tract infection patient assessed as percent susceptible isolates by Etest. Format: functional, Urine. Summed up: (§1)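 ESBL-producing E. coli isolates from urinary tract infections; ESBL expression confirmed by double-disk synergy test per 2007 CLSI guidelines. Verified isolates (n = 100) tested by Etest, alongside agar diffusion, for pivmecillinam, fosfomycin and ertapenem. Read-outs were MIC and susceptibility category (susceptible, reduced/intermediate, resistant), given as percent of isolates; mean MIC calculated for susceptible isolates.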

The subject of test [2] is Escherichia coli. As to the kind of experiment: Antimicrobial activity against xtended-spectrum-beta-lactamase-producing Escherichia coli obtained from urinary tract infection patient by Etest. In kind it is functional. The following applies: Urine. The method, boiled down:
as §1

Regarding `CC(C)(C)C(=O)OCOC(=O)[C@@H]1N2C(=O)[C@@H](/N=C/N3CCCCCC3)[C@H]2SC1(C)C` [AMDINOCILLIN PIVOXIL], the Activity with Escherichia coli [1] is reported as 85%. Inhibition of growth in the test on Escherichia coli [2] (MIC) required 1.17 µg/mL (≈ 2.66 µM). As for `O=C(O)c1cn(C2CC2)c2cc(N3CCNCC3)c(F)cc2c1=O` [CIPROFLOXACIN], in the test with Escherichia coli [1], the Activity was 22%.

On to `C[C@@H](O)[C@H]1C(=O)N2C(C(=O)O)=C(S[C@@H]3CN[C@H](C(=O)Nc4cccc(C(=O)O)c4)C3)[C@H](C)[C@H]12` [ERTAPENEM], for which, in the test with Escherichia coli [1], the Activity is on record as 100%. For the same molecule, in the test with Escherichia coli [2], it took 0.07 µg/mL (≈ 0.147 µM) to inhibit growth (MIC).

Turning to `C[C@@H]1O[C@@H]1P(=O)(O)O` [FOSFOMYCIN], the Activity in the test on Escherichia coli [1] was 97%. The lowest concentration to inhibit growth in the test on Escherichia coli [2] (MIC) was 1.38 µg/mL (≈ 10 µM). With `O=C1CN(/N=C/c2ccc([N+](=O)[O-])o2)C(=O)N1` [NITROFURANTOIN], the Activity with Escherichia coli [1] is on record as 94%. Further, the MIC (as a rule, the lowest concentration found to suppress growth) in the test on Escherichia coli [2] was 17 µg/mL (≈ 71.5 µM). For the molecule GENTAMICIN, in the test on Escherichia coli [1] (Urine), the Activity stood at 78%.

The values are drawn from ChEMBL document CHEMBL1649322, “Oral treatment options for ambulatory patients with urinary tract infections caused by extended-spectrum-beta-lactamase-producing Escherichia coli” (2010).
